{"source": "ChEMBL document CHEMBL4033651", "about": "“Exploration of flexible phenylpropylurea scaffold as novel cardiac myosin activators for the treatment of systolic heart failure” (Eur J Med Chem, 2017)", "key": {"[1]": {"organism": "Gallus gallus", "assay": "Activation of actin-stimulated chicken gizzard smooth muscle myosin S1 fragment ATPase activity at 100 uM after 10 mins by spectrophotometric analysis", "method_in_brief": "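Chicken gizzard smooth muscle S1 myosin with actin plus tropomyosin at pCa 6.5, in 20 mM Tris HCl pH 7.5, 15 mM KCl, 6 mM MgCl2, 1 mM ATP. Compound at single 100 uM dose, 10 min at room temperature. Cytophos stop; phosphate read at 650 nm. % activity versus blank-corrected DMSO control.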"}, "[2]": {"tested_on": "Rattus norvegicus", "assay": "Positive inotropic activity in Sprague-Dawley rat heart assessed as heart rate at 16 ug/kg/min for 3 mins by echocardiographic analysis (reference value: 281 to 347 bpm)", "format": "functional"}, "[3]": {"tested_on": "Rattus norvegicus", "assay": "Positive inotropic activity in Sprague-Dawley rat heart assessed as ejection fraction at 16 ug/kg/min for 3 mins by echocardiographic analysis (reference value: 67.16 to 85.81%)", "format": "functional", "method_in_brief": "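Seven-week-old male Sprague-Dawley rats under 1.5 % isoflurane via nosecone. Drug given through a right internal jugular vein central line. Left ventricular fractional shortening and ejection fraction measured by echocardiography with and without sample, expressed as % increase.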"}, "[4]": {"tested_on": "Rattus norvegicus", "assay": "Effect on hemodynamic parameters in Sprague-Dawley rat heart assessed as end-systolic pressure at 16 ug/kg/min (reference value: 87.48 to 97.85 mmHg)", "format": "functional"}, "[5]": {"tested_on": "Rattus norvegicus", "assay": "Effect on hemodynamic parameters in Sprague-Dawley rat heart assessed as end-systolic pressure at 32 ug/kg/min (reference value: 87.48 mmHg)", "format": "functional"}, "[6]": {"tested_on": "Rattus norvegicus", "assay": "Effect on hemodynamic parameters in Sprague-Dawley rat heart assessed as end-systolic pressure at 64 ug/kg/min (reference value: 87.48 mmHg)", "format": "functional"}, "[7]": {"tested_on": "Rattus norvegicus", "assay": "Effect on hemodynamic parameters in Sprague-Dawley rat heart assessed as end-systolic pressure at 128 ug/kg/min (reference value: 87.48 mmHg)", "format": "functional"}, "[8]": {"tested_on": "Rattus norvegicus", "assay": "Effect on hemodynamic parameters in Sprague-Dawley rat heart assessed as end-diastolic pressure at 8 ug/kg/min (reference value: 7.68 to 9.83 mmHg)", "format": "functional"}, "[9]": {"tested_on": "Rattus norvegicus", "assay": "Effect on hemodynamic parameters in Sprague-Dawley rat heart assessed as end-diastolic pressure at 16 ug/kg/min (reference value: 7.68 to 9.64 mmHg)", "format": "functional"}, "[10]": {"tested_on": "Rattus norvegicus", "assay": "Effect on hemodynamic parameters in Sprague-Dawley rat heart assessed as end-diastolic pressure at 32 ug/kg/min (reference value: 9.64 mmHg)", "format": "functional"}, "[11]": {"tested_on": "Rattus norvegicus", "assay": "Effect on hemodynamic parameters in Sprague-Dawley rat heart assessed as end-diastolic pressure at 64 ug/kg/min (reference value: 9.64 mmHg)", "format": "functional"}, "[12]": {"tested_on": "Rattus norvegicus", "assay": "Effect on hemodynamic parameters in Sprague-Dawley rat heart assessed as end-diastolic pressure at 128 ug/kg/min (reference value: 9.64 mmHg)", "format": "functional"}, "[13]": {"tested_on": "Rattus norvegicus", "assay": "Effect on hemodynamic parameters in Sprague-Dawley rat heart assessed as dPdT max at 32 ug/kg/min (reference value: 4162 mmHg/s)", "format": "functional"}, "[14]": {"tested_on": "Rattus norvegicus", "assay": "Effect on hemodynamic parameters in Sprague-Dawley rat heart assessed as dPdT max at 64 ug/kg/min (reference value: 4162 mmHg/s)", "format": "functional"}, "[15]": {"tested_on": "Rattus norvegicus", "assay": "Effect on hemodynamic parameters in Sprague-Dawley rat heart assessed as dPdT max at 128 ug/kg/min (reference value: 4162 mmHg/s)", "format": "functional"}, "[16]": {"tested_on": "Rattus norvegicus", "assay": "Effect on hemodynamic parameters in Sprague-Dawley rat heart assessed as dPdT min at 32 ug/kg/min (reference value: -4611 mmHg/s)", "format": "functional"}, "[17]": {"tested_on": "Rattus norvegicus", "assay": "Effect on hemodynamic parameters in Sprague-Dawley rat heart assessed as dPdT min at 64 ug/kg/min (reference value: -4611 mmHg/s)", "format": "functional"}, "[18]": {"tested_on": "Rattus norvegicus", "assay": "Effect on hemodynamic parameters in Sprague-Dawley rat heart assessed as dPdT min at 128 ug/kg/min (reference value: -4611 mmHg/s)", "format": "functional"}, "[19]": {"tested_on": "Rattus norvegicus", "assay": "Effect on hemodynamic parameters in Sprague-Dawley rat heart assessed as heart rate at 32 ug/kg/min (reference value: 274 bpm)", "format": "functional"}, "[20]": {"tested_on": "Rattus norvegicus", "assay": "Effect on hemodynamic parameters in Sprague-Dawley rat heart assessed as heart rate at 64 ug/kg/min (reference value: 274 bpm)", "format": "functional"}, "[21]": {"tested_on": "Rattus norvegicus", "assay": "Effect on hemodynamic parameters in Sprague-Dawley rat heart assessed as heart rate at 128 ug/kg/min (reference value: 274 bpm)", "format": "functional"}, "[22]": {"tested_on": "Rattus norvegicus", "assay": "Effect on hemodynamic parameters in Sprague-Dawley rat heart assessed as end-systolic pressure at 2 ug/kg/min (reference value: 97.85 mmHg)", "format": "functional"}, "[23]": {"tested_on": "Rattus norvegicus", "assay": "Effect on hemodynamic parameters in Sprague-Dawley rat heart assessed as end-systolic pressure at 4 ug/kg/min (reference value: 94.65 to 97.85 mmHg)", "format": "functional"}, "[24]": {"tested_on": "Rattus norvegicus", "assay": "Effect on hemodynamic parameters in Sprague-Dawley rat heart assessed as end-diastolic pressure at 2 ug/kg/min (reference value: 7.68 mmHg)", "format": "functional"}, "[25]": {"tested_on": "Rattus norvegicus", "assay": "Effect on hemodynamic parameters in Sprague-Dawley rat heart assessed as end-diastolic pressure at 4 ug/kg/min (reference value: 7.68 to 9.83 mmHg)", "format": "functional"}, "[26]": {"tested_on": "Rattus norvegicus", "assay": "Effect on hemodynamic parameters in Sprague-Dawley rat heart assessed as dPdT max at 2 ug/kg/min (reference value: 5214 mmHg/s)", "format": "functional"}, "[27]": {"tested_on": "Rattus norvegicus", "assay": "Effect on hemodynamic parameters in Sprague-Dawley rat heart assessed as dPdT max at 4 ug/kg/min (reference value: 4985 to 5214 mmHg/s)", "format": "functional"}, "[28]": {"tested_on": "Rattus norvegicus", "assay": "Effect on hemodynamic parameters in Sprague-Dawley rat heart assessed as dPdT min at 2 ug/kg/min (reference value: -5462 mmHg/s)", "format": "functional"}, "[29]": {"tested_on": "Rattus norvegicus", "assay": "Effect on hemodynamic parameters in Sprague-Dawley rat heart assessed as dPdT min at 4 ug/kg/min (reference value: -5462 to -4898 mmHg/s)", "format": "functional"}, "[30]": {"tested_on": "Rattus norvegicus", "assay": "Effect on hemodynamic parameters in Sprague-Dawley rat heart assessed as heart rate at 2 ug/kg/min (reference value: 322 bpm)", "format": "functional"}, "[31]": {"tested_on": "Rattus norvegicus", "assay": "Effect on hemodynamic parameters in Sprague-Dawley rat heart assessed as heart rate at 4 ug/kg/min (reference value: 260 to 322 bpm)", "format": "functional"}}, "data": [{"smiles": "O=C(NCCCc1ccccc1)NCc1ccccc1", "values": [{"measurement": "Activity", "setting": "[1]", "value": -3.7, "unit": "%"}, {"measurement": "Activity", "setting": "[2]", "value": 412, "unit": "bpm"}, {"measurement": "Activity", "setting": "[3]", "value": 95.44, "unit": "%"}, {"measurement": "Activity", "setting": "[4]", "value": 94.26, "unit": "mmHg"}, {"measurement": "Activity", "setting": "[5]", "value": 95.74, "unit": "mmHg"}, {"measurement": "Activity", "setting": "[6]", "value": 108.41, "unit": "mmHg"}, {"measurement": "Activity", "setting": "[7]", "value": 113.24, "unit": "mmHg"}, {"measurement": "Activity", "setting": "[8]", "value": 10.71, "unit": "mmHg"}, {"measurement": "Activity", "setting": "[9]", "value": 11.33, "unit": "mmHg"}, {"measurement": "Activity", "setting": "[10]", "value": 12.26, "unit": "mmHg"}, {"measurement": "Activity", "setting": "[11]", "value": 16.85, "unit": "mmHg"}, {"measurement": "Activity", "setting": "[12]", "value": 24.12, "unit": "mmHg"}, {"measurement": "Activity", "setting": "[13]", "value": 4744, "unit": "mmHg/s"}, {"measurement": "Activity", "setting": "[14]", "value": 5382, "unit": "mmHg/s"}, {"measurement": "Activity", "setting": "[15]", "value": 6146, "unit": "mmHg/s"}, {"measurement": "Activity", "setting": "[16]", "value": -5375, "unit": "mmHg/s"}, {"measurement": "Activity", "setting": "[17]", "value": -6138, "unit": "mmHg/s"}, {"measurement": "Activity", "setting": "[18]", "value": -6346, "unit": "mmHg/s"}, {"measurement": "Activity", "setting": "[19]", "value": 268, "unit": "bpm"}, {"measurement": "Activity", "setting": "[20]", "value": 277, "unit": "bpm"}, {"measurement": "Activity", "setting": "[21]", "value": 284, "unit": "bpm"}]}, {"smiles": "COC(=O)N1CCN(Cc2cccc(NC(=O)Nc3ccc(C)nc3)c2F)CC1", "note": "[OMECAMTIV MECARBIL]", "values": [{"measurement": "Activity", "setting": "[22]", "value": 109.76, "unit": "mmHg"}, {"measurement": "Activity", "setting": "[1]", "value": -5.5, "unit": "%"}, {"measurement": "Activity", "setting": "[2]", "value": 367, "unit": "bpm"}, {"measurement": "Activity", "setting": "[3]", "value": 89.17, "unit": "%"}, {"measurement": "Activity", "setting": "[4]", "value": 108.91, "unit": "mmHg"}, {"measurement": "Activity", "setting": "[8]", "value": 6.21, "unit": "mmHg"}, {"measurement": "Activity", "setting": "[9]", "value": 6.46, "unit": "mmHg"}, {"measurement": "Activity", "setting": "[23]", "value": 108.85, "unit": "mmHg"}, {"measurement": "Activity", "setting": "[24]", "value": 7.65, "unit": "mmHg"}, {"measurement": "Activity", "setting": "[25]", "value": 7, "unit": "mmHg"}, {"measurement": "Activity", "setting": "[26]", "value": 6320, "unit": "mmHg/s"}, {"measurement": "Activity", "setting": "[27]", "value": 6645, "unit": "mmHg/s"}, {"measurement": "Activity", "setting": "[28]", "value": -6628, "unit": "mmHg/s"}, {"measurement": "Activity", "setting": "[29]", "value": -6516, "unit": "mmHg/s"}, {"measurement": "Activity", "setting": "[30]", "value": 322, "unit": "bpm"}, {"measurement": "Activity", "setting": "[31]", "value": 326, "unit": "bpm"}]}]}
